Compound activity as filed in PubChem.
This is one part of a sample in which hits are shown more often than they occur.
CHOP inhibitor – blocks CHOP induction under ER stress | CHO-K1 CHOP-promoter luciferase, tunicamycin-induced, 15-18 h | inhibition, % at 10 µM | 3.8% of 220,000 active;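 active = compounds that reduced the stress-induced luciferase reporter signal by more than about 70% of percent inhibition, limit read from the data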;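 note: 0% = tunicamycin plus vehicle and 100% = wells without tunicamycin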
H9c2 protect – myocardial damage modulation in H9c2 cells. H9c2 cardiomyocytes, H2O2 injury protection, ATPLite, 2 h. protection from H2O2 cell death, % at 20 µM. 0.63% of 360,000 active;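 active = compounds giving at least 50% protection of heart cells from peroxide-induced death in the single-dose screen, raw or plate-pattern-corrected value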;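 note: 0% = DMSO wells with peroxide and 100% = DMSO wells without peroxide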
UPR XBP1 act – adaptive UPR (XBP1) activation | CHO-XBP1 luciferase reporter, IRE1-XBP1 UPR activation, luminescence; percent of tunicamycin response, DMSO as zero | activation, % at 20 µM | 0.33% of 330,000 active | AID 463104;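 active = versus positive control, 20 µM dose yields 30% or more activation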;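 note: 100% = tunicamycin at 10 µg/mL and 0% = DMSO only wells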
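Material: CHO-XBP1 cells stably carrying IRE1-XBP1-driven luciferase reporter | Medium: F12 with 10% serum | Compound dosing: 20 µM single concentration, DMSO 1% | Incubation: Overnight seeding at 37 °C, 6 h compound treatment at 37 °C | Detection: Steady-Glo luminescence read | Read-out basis: % activation of reporter signal versus tunicamycin and DMSO controls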
hiPSC survival – enhancers of human iPSC single-cell survival; hiPSC single-cell survival, ATPlite luminescence; 100% = ROCK inhibitor wells, 0% = DMSO; survival enhancement, % at 20 µM; 0.044% of 360,000 active; in the data active = survival enhancement above about 18%;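 note: cells exposed to compounds for 16 hours before the ATP read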
UPR CHOP act – apoptotic UPR (CHOP) activation. CHO-CHOP luciferase reporter, luminescence; percent of tunicamycin response over DMSO baseline. activation, % at 10 µM. 0.34% of 330,000 active. AID 449763;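 active = at 10 µM dose, activation of 40% or more, normalized to positive control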;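 note: 100% = tunicamycin at 10 µg/mL and 0% = DMSO alone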
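Assay system: CHO-CHOP cells, stable luciferase reporter of PERK-eIF2a-CHOP signalling / Buffer or medium: F12 plus 10% serum / Compound dosing: one dose, 10 µM in 0.5% DMSO / Times: 6 h compound treatment, 37 °C / Technique: luciferase luminescence / Read-out: % reporter activation, DMSO baseline versus tunicamycin full activation / Benchmarks: tunicamycin and DMSO controls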
Numbers without * were called inactive; . = no result given; ! = not confirmed by another sample.

SMILES	CHOP inhibitor	H9c2 protect	UPR XBP1 act	hiPSC survival	UPR CHOP act
Cc1ccc(C(=O)Nc2ccnc(-c3cccnc3)n2)cc1	3	20	4	5	4
CC(C)(C)c1[nH]nc2c1C(C1C=CCCC1)C(C#N)=C(N)O2 (stereo not given)	83*	4	1	1	-2
O=C(NCc1ccccc1)c1nc(S(=O)(=O)Cc2ccccc2)ncc1Cl	.	-13	-11	0	105*
CCOC(=O)N1CCC(n2c(SCC(=O)N3CCCC3)nc3ccccc3c2=O)CC1	-11	6	-1	0	-1
CCc1ccc(N2CC(C(=O)Nc3ccc(S(=O)(=O)N4CCOCC4)cc3)CC2=O)cc1 (stereo not given)	.	-8	1	0	3
CCN(CCNC(=O)C1CCCN(Cc2nc(-c3ccc(OC)cc3)oc2C)C1)c1ccccc1 (stereo not given)	50	2	4	-1	0
COc1ccc(-c2csc(NC(=O)CCCc3nc4ccccc4c(=O)[nH]3)n2)cc1OC	.	91*	-1	0	-1
CCOC(=O)C1CCN(C(=O)CSCc2nc(-c3ccc(OCC)cc3)oc2C)CC1	77*	-28	5	-1	0
CC(C)(C)CNC(=O)C1(C)CCN1C(=O)c1ccccc1CCc1ccccc1 (stereo not given)	.	6	.	1	.
C=CC[C@@H](CC(=O)NCCO)C(=O)NC[C@H](OC(=O)[C@@H](CC=C)Cc1ccc(F)cc1)c1ccccc1	.	70*	3	4	3
Cc1ccc(-c2nnc(NCc3nc4ccccc4[nH]3)c3ccccc23)cc1S(=O)(=O)N1CCOCC1	35	86*	2	-2	4
CCCn1c(O)c(C=Nc2ccccc2)sc1=S	87*	5	1	0	5
CCCc1ccc(C(=O)N2CCN(c3ccccc3OCC)CC2)cc1	71*	0	-2	23*	-3
CCOC(=O)C1=c2s/c(=C\c3ccncc3)c(=O)n2C(N)=C(C(=O)OC)C1c1ccncc1 (stereo not given)	20	68*	1	-1	1
N#Cc1ccc(-c2nc3ccc(Br)cc3c(=O)n2O)cc1	.	16	-3	0	1
O=C(COc1c(F)c(F)c(C(F)(F)F)c(F)c1F)Nc1ccc(N2CCOCC2)c(Cl)c1	85*	-20	-3	0	-3
COc1cccc(CN(C)C(=O)C2CCCN(C(=O)c3ccc(Cl)cc3)C2)c1 (stereo not given)	.	13	.	0	.
CCCCN(C(=O)NC(=O)Nc1cccc(C)c1C)S(C)(=O)=O	81*	-1	-2	3	0
O=C(CNC(=O)c1nc[nH]c1C(=O)NCc1ccccc1)OCc1ccccc1	.	103*	-3	-2	1
CCCCC(=O)NC(c1ccc(C(C)C)cc1)c1ccc2cccnc2c1O (stereo not given)	.	51*	2	0	-1
Oc1ccc(N=Nc2c(O)ccc3ccccc23)cc1	92*	-20	6	0	0
CC(C)c1ccc(NC2CCCN(C(=O)CN3CCCCC3=O)C2)cc1 (stereo not given)	.	-6	.	4	.
CC(=O)c1cccc(NC(=O)CSc2ccc(-c3ccccn3)nn2)c1	.	36	-4	1	1
Cc1cc(C2=CC(=O)C[C@H](c3ccc(F)cc3)C2)ccc1F	.	-9	.	-4	.
CCCCNC1=CC(=O)C(=O)c2ccccc21	25	-26	-2	-1	2
SMILES	CHOP inhibitor	H9c2 protect	UPR XBP1 act	hiPSC survival	UPR CHOP act
Cc1ccc(/C=N/NC(=O)c2c(C)nc3ccc(Br)cn23)cc1	.	11	17	-1	0
CCc1ccc2[nH]c(=O)c(CN(Cc3ccccc3OC)Cc3nnnn3Cc3ccco3)cc2c1	74*	-20	0	1	7
CC(=O)Nc1cc([N+](=O)[O-])ccc1N1CCOCC1	-1	0	-1	2	1
COc1cccc(-c2nc3n(n2)CCc2ccccc2-3)c1	.	-2	.	-4	.
COc1c(Cl)cc(Cl)cc1C(=O)Nc1ccc(C(=O)O)cc1	8	4	0	0	0
O=C(NCc1ccc2c(c1)OCO2)c1n[nH]c(=O)c2ccccc12	24	68*	-4	-1	0
COc1ccc2[nH]c(=O)c(CN(CCc3ccccc3)Cc3nnnn3CC3CCCO3)cc2c1 (stereo not given)	13	76*	1	1	-1
COC(=O)COn1c(SCC(=O)OC)nc2ccccc2c1=O	-9	7	0	1	1
CCOc1nc(Nc2ccc(OC)cc2)nc(OCC)n1	20	-4	-2	-2	-1
CN(C)CCNC(=O)c1sc2nc(-c3ccccc3)cc(C(F)(F)F)c2c1N	.	4	-2	0	2
O=C(NCc1ccco1)C(c1ccccc1)N(C(=O)Cc1cccs1)c1ccccc1F (stereo not given)	18	75*	-2	-3	-1
CSc1ccc(NC(=O)C2(C)CCN2C(=O)Cc2ccc(C(C)(C)C)cc2)cc1 (stereo not given)	.	-22	.	-1	.
COC(=O)C1=C(C)N=c2s/c(=C3\C(=O)Nc4ccccc43)c(=O)n2C1c1ccccc1 (stereo not given)	79*	.	10	.	1
CCOC(=O)CSc1nc2sc(C)c(C)c2c(=O)[nH]1	26	52*	0	-3	-1
COc1cccc(/C(O)=C/c2nc3ccc(C(=O)NCCc4ccc(Cl)cc4)cc3[nH]c2=O)c1	83*	28	.	-2	.
CS(=O)(=O)c1cc(C(=O)O)cc(NCc2ccccc2)c1Oc1ccccc1	.	6	.	1	.
CC(=O)N(C)C[C@H]1Oc2ncc(Br)cc2C(=O)N([C@H](C)CO)C[C@@H]1C	.	1	.	-2	.
Cc1[nH]n(-c2ccccc2)c(=O)c1/C=N/O	-4	3	-1	-2	-2
CC(=O)c1cccc(NC(=O)CCC(=O)c2ccc(F)cc2)c1	.	19	-1	-1	0
COC(=O)c1ccc(NC(=S)N2CCN(Cc3cccc(C)c3)CC2)cc1	89*	-6	1	-2	-2
COc1cc(OC)cc(-n2nnnc2SCC(=O)N2CCCc3ccccc32)c1	18	9	-2	0	0
O=C(NC1CCN(Cc2ccccc2)CC1)c1[nH]c(C(F)(F)F)nc1-c1ccccc1	.	1	.	4	.
O=[N+]([O-])/C=C/c1cn(Cc2ccc(F)cc2)c2ccccc12	93*	-11	-3	0	9
CN(Cc1ccccc1)C(=O)c1ncn2c1c(=O)[nH]c1cccnc12	.	-6	.	-1	.
N=C1S/C(=C\c2cccc3ccccc23)C(=O)N1c1ccc(F)cc1	99*	-21	4	-2	2
Cc1ccc(SCc2cc(=O)[nH]c(Nc3nc(C)c4ccc(C)cc4n3)n2)cc1	17	2	2	-1	1
